Measurements: ChEMBL document CHEMBL4020714, “Design, synthesis, and evaluation of curcumin derivatives as Nrf2 activators and cytoprotectors against oxidative death” (Eur J Med Chem, 2017)
Activity calls are given as the source filed them. The rule behind the calls is not given here.

Experiments:
[1] = target: T1, Nuclear factor erythroid 2-related factor 2 (Homo sapiens) (UniProt Q16236); assay: Activation of Nrf2 in human HepG2 cells assessed as increase in GCLM expression level at 5 uM in presence of 25 uM JNK inhibitor SP600125 for 1 hr prior to compound treatment by Western blot analysis; assay type: cell-based
T1 sequence (whole entry): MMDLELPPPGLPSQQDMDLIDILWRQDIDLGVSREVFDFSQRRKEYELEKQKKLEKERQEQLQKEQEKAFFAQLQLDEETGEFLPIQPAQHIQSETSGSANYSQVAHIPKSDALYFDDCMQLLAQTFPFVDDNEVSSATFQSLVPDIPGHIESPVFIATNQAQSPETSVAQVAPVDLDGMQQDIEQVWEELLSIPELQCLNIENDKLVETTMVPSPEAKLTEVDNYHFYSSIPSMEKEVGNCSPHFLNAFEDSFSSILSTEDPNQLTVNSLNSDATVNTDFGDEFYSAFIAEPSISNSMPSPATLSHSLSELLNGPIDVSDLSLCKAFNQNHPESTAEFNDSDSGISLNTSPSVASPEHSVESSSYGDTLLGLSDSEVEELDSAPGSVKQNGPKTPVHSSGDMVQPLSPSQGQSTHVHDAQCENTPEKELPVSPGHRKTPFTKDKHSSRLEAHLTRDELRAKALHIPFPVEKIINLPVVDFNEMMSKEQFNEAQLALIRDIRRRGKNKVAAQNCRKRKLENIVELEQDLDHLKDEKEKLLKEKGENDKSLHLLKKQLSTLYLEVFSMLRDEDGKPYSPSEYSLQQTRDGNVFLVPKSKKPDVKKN
In short: (§1)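 HepG2 cells (2×10^6/well) treated at the indicated concentrations and times. Whole-cell lysates, or nuclear and cytoplasmic fractions, are prepared and quantified by BCA. Samples are run at 40 μg/lane on 12% SDS-PAGE, transferred to nitrocellulose, probed with specific antibodies and HRP secondary (1/5000), and detected by ECL. Where used, LY294002 (15 μM), SP600125 (25 μM) or DTT (400 μM) is added 1 h before compound.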

[2] = target: T1, Nuclear factor erythroid 2-related factor 2 (Homo sapiens); assay: (§2) Activation of Nrf2 in human HepG2 cells assessed as cytoprotection against t-BHP-induced oxidative cell death at 5 uM incubated for 24 hrs followed by compound removal with subsequent incubation with 900 uM of t-BHP for 6 hrs by MTT assay; assay type: cell-based
In short: (§3)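 HepG2 cells (5×10^3/well) seeded and grown 24 h in 1640 medium with 10% FBS at 37 °C and 5% CO2. Compound is added for 24 h, then removed, and cells are challenged with 900 μM t-BHP for 6 h at 37 °C. MTT (0.5 mg/mL) is added for 4 h, formazan dissolved in DMSO, and absorbance read at 570 nm. Where used, inhibitors are added 1 h before compound. Mean ± SD of three independent experiments.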

[3] = target: T1, Nuclear factor erythroid 2-related factor 2 (Homo sapiens); assay: as §2, with “6 hrs in presence of 100 nM copper chelator NEO for 1 hr prior to compound treatment by MTT” for “6 hrs by MTT”; assay type: cell-based; in short: as §3
[4] = target: T1, Nuclear factor erythroid 2-related factor 2 (Homo sapiens); assay: Activation of Nrf2 in human HepG2 cells assessed as increase in HO-1 expression level at 5 uM in presence of 25 uM JNK inhibitor SP600125 for 1 hr prior to compound treatment by Western blot analysis; assay type: cell-based; in short: as §1
[5] = target: T1, Nuclear factor erythroid 2-related factor 2 (Homo sapiens); assay: Activation of Nrf2 in human HepG2 cells assessed as increase in GCLM expression level at 5 uM in presence of 15 uM PI3K/Akt inhibitor LY294002 for 1 hr prior to compound treatment by Western blot analysis; assay type: cell-based; in short: as §1
[6] = target: T1, Nuclear factor erythroid 2-related factor 2 (Homo sapiens); assay: Activation of Nrf2 in human HepG2 cells assessed as increase in GCLC expression level at 5 uM by Western blot analysis; assay type: cell-based; conditions: TDE = time-dependent effect; in short: as §1
[7] = target: T1, Nuclear factor erythroid 2-related factor 2 (Homo sapiens); assay: as §2, with “6 hrs in presence of 400 uM metal ion chelator EDTA for 1 hr prior to compound treatment by MTT” for “6 hrs by MTT”; assay type: cell-based
[8] = target: c-Jun N-terminal kinase, JNK (Homo sapiens) (UniProt P45983+P53779+P45984); assay: Induction of JNK phosphorylation in human HepG2 cells at 5 uM by Western blot analysis; assay type: cell-based; conditions: TDE = time-dependent effect; in short: as §1
[9] = target: T1, Nuclear factor erythroid 2-related factor 2 (Homo sapiens); assay: as §2, with “6 hrs in presence of 3 uM HO-1 inhibitor ZnPP for 1 hr prior to compound treatment by MTT” for “6 hrs by MTT”; assay type: cell-based; in short: as §3
[10] = species on record: Homo sapiens; assay: Induction of ERK phosphorylation in human HepG2 cells at 5 uM after 15 to 120 mins by Western blot analysis; assay type: cell-based; in short: as §1
[11] = target: T1, Nuclear factor erythroid 2-related factor 2 (Homo sapiens); assay: Activation of Nrf2 in human HepG2 cells assessed as cytoprotection against t-BHP-induced oxidative cell death incubated for 24 hrs followed by compound removal with subsequent incubation with 900 uM of t-BHP for 6 hrs by MTT assay; assay type: cell-based; in short: as §3
[12] = target: T1, Nuclear factor erythroid 2-related factor 2 (Homo sapiens); assay: Activation of Nrf2 in human HepG2 cells assessed as increase in GCLC expression level after 24 hrs by Western blot analysis; assay type: cell-based; in short: as §1
[13] = test system: HepG2; assay: Antioxidant activity against t-BHP-induced oxidative stress in human HepG2 cells assessed as inhibition of intracellular ROS accumulation incubated for 24 hrs followed by t-BHP addition for 3 hrs by DCFH-DA staining based flow cytometric analysis; assay type: functional, cell-based
In short: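 HepG2 cells (4×10^5/well) exposed to compound (1.25, 2.5 or 5 μM) or DMSO for 24 h, then to 900 μM t-BHP for 3 h. Cells collected, stained with 3 μM DCFH-DA for 30 min at 37 °C in the dark, washed with PBS, and analysed at once by flow cytometry (FITC channel). Values normalised to the corresponding control.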

[14] = target: T1, Nuclear factor erythroid 2-related factor 2 (Homo sapiens); assay: as §2, with “6 hrs in presence of 100 uM iron chelator DFO for 1 hr prior to compound treatment by MTT” for “6 hrs by MTT”; assay type: cell-based; in short: as §3
[15] = target: T1, Nuclear factor erythroid 2-related factor 2 (Homo sapiens); assay: Activation of Nrf2 in human HepG2 cells assessed as increase in GCLM expression level after 3 hrs by Western blot analysis; assay type: cell-based; in short: as §1
[16] = target: T1, Nuclear factor erythroid 2-related factor 2 (Homo sapiens); assay: Activation of Nrf2 in human HepG2 cells assessed as increase in GCLC expression level at 5 uM in presence of 25 uM JNK inhibitor SP600125 for 1 hr prior to compound treatment by Western blot analysis; assay type: cell-based; in short: as §1
[17] = target: T1, Nuclear factor erythroid 2-related factor 2 (Homo sapiens); assay: Activation of Nrf2 in human HepG2 cells assessed as increase in GCLC expression level at 5 uM in presence of 15 uM PI3K/Akt inhibitor LY294002 for 1 hr prior to compound treatment by Western blot analysis; assay type: cell-based; in short: as §1
[18] = target: Keap1/Nrf2 (Homo sapiens) (UniProt Q16236+Q14145); assay: Inhibition of Keap1/Nrf2 interaction in human HepG2 cells assessed as increase in Nrf2 expression level after 3 hrs in presence of DTT for 1 hr prior to compound treatment by Western blot analysis; assay type: cell-based; in short: as §1
Sequence of Keap1/Nrf2 (Homo sapiens) (Q14145 whole entry, looked up, one chain of several): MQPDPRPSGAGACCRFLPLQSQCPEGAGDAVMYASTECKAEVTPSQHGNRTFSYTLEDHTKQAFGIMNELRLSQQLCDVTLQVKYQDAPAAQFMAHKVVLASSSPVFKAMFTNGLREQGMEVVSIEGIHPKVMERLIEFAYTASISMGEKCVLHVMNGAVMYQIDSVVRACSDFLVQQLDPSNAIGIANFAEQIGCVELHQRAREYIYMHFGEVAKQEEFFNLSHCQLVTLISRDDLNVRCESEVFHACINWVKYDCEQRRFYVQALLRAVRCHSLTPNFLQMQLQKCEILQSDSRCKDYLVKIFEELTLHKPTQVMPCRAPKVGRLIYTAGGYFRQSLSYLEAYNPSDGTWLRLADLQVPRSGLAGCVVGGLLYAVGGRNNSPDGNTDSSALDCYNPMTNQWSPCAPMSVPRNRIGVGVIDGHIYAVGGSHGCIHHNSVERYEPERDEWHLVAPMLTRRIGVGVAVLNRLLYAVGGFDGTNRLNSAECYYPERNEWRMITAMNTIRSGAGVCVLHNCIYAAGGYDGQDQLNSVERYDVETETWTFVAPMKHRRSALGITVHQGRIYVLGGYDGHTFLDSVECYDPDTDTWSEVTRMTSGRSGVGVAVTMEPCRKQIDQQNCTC

[19] = target: T1, Nuclear factor erythroid 2-related factor 2 (Homo sapiens); assay: Activation of Nrf2 in human HepG2 cells assessed as increase in HO-1 expression level at 5 uM in presence of 15 uM PI3K/Akt inhibitor LY294002 for 1 hr prior to compound treatment by Western blot analysis; assay type: cell-based; in short: as §1

Activity [1]: inactive
Activity [4]: inactive
Activity [5]: inactive
Activity [6]: Tde
Activity [8]: Tde
Activity [12]: Dose-dependent effect
Activity [15]: Active
Activity [16]: inactive
Activity [17]: inactive
inhibition [18]: inactive
Activity [19]: inactive
SMILES: CC(C)(C(=O)/C=C/c1ccc(O)c(O)c1)C(=O)/C=C/c1ccc(O)c(O)c1
Activity [2]: Active
Activity [3]: inactive
Activity [7]: inactive
Activity [9]: inactive
Activity [10]: inactive
Activity [11]: Dose-dependent effect
inhibition [13]: Dose-dependent effect
Activity [14]: inactive
